This note sets out measurements from ChEMBL document CHEMBL1126871, “Non-steroidal glucocorticoid-like substances: receptor binding and in vivo activity” (J Med Chem, 1993).

Calls of active or inactive are those of the source. No cut-off for these calls is given here.

The target in test [1] is T1, Glucocorticoid receptor (Rattus norvegicus) (UniProt P06536).
T1 sequence (whole entry): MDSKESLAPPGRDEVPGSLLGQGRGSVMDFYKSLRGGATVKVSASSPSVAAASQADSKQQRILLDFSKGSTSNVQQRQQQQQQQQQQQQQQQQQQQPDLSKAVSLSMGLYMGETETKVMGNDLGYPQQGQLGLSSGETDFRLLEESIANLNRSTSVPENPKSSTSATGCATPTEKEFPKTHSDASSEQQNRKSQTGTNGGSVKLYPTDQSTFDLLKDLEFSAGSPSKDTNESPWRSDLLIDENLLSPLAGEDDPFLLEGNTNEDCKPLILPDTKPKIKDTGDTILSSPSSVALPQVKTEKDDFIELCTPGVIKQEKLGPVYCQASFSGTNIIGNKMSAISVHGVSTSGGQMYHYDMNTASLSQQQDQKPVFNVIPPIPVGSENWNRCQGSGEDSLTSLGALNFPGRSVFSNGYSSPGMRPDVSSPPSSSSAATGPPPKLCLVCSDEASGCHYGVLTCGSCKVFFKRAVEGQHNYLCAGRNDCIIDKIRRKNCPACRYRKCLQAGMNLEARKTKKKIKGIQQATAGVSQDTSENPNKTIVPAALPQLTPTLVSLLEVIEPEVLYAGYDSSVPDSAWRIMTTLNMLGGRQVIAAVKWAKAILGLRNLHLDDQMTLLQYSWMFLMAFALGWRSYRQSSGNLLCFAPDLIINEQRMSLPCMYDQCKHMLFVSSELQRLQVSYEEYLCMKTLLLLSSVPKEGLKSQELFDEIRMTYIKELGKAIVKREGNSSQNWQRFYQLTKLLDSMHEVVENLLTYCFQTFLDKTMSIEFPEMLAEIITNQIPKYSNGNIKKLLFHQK
Put plainly: In vivo glucocorticoid profile, depression of body weight gain without altered food consumption in rat at 50 mg/kg peroral dose. The test is classed as functional, organism-based. Set-up: dose 50 mg/kg. Put shortly:
(§1)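 Two-week oral glucocorticoid profile in rats. Thymus weight, adrenal weight and body weight gain are each expressed as % change from control.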

For test [2], the target named is T1, Glucocorticoid receptor (Rattus norvegicus). Put plainly: In vivo antiinflammatory activity in the rat, alpha-tocopherol filled pouch 48 mg/kg peroral dose; IA = inactive. Also noted: dose 48 mg/kg. Format: functional, organism-based.
Test [3] has the same target. The test is described as follows: In vivo glucocorticoid profile, depression of thymus weight in rat at 50 mg/kg peroral dose. The test is classed as functional, organism-based. Also noted: dose 50 mg/kg. Put shortly: as §1
For test [4] the target is unchanged. Put plainly: In vivo glucocorticoid profile, depression of adrenal weight in rat at 50 mg/kg peroral dose. The test is classed as functional, organism-based. Set-up: dose 50 mg/kg. Put shortly: as §1
The target is the same in test [5]. Put plainly: (§2) In vivo glucocorticoid profile, depression of adrenal weight in rat at 25 mg/kg peroral dose. Set-up: dose 25 mg/kg. The test is classed as functional, organism-based. The method, boiled down: as §1
Test [6] shares this target. The test is described as follows: In vivo antiinflammatory activity in the rat, alpha-tocopherol filled pouch 70 mg/kg peroral dose; IA = inactive. The test is classed as functional, organism-based. Set-up: dose 70 mg/kg.
Test [7] has the same target. Put plainly: (§3) In vivo glucocorticoid profile, depression of thymus weight in rat at 25 mg/kg peroral dose. The test is classed as functional, organism-based. Set-up: dose 25 mg/kg. The method, boiled down: as §1
For test [8] the target is unchanged. Put plainly: (§4) In vivo glucocorticoid profile, depression of body weight gain without altered food consumption in rat at 25 mg/kg peroral dose. Format: functional, organism-based. Set-up: dose 25 mg/kg. Put shortly: as §1
Test [9] has the same target. The test is described as follows: In vivo anti-inflammatory activity in the rat, alpha-tocopherol filled pouch peroral dose. The test is classed as functional, organism-based. Put shortly:
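Rats receive an air-filled pouch injected with 0.5 mL DL-α-tocopherol. Oral doses are given daily for 7 days, starting on the day of pouch formation, as suspensions in 1% gum tragacanth. ED50 is in mg/kg po.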

The target is the same in test [10]. The test is described as follows: Relative binding affinity (RBA) for glucocorticoid receptor from rat liver cytosol by displacement of [3H]-RU-28,362. Put shortly: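 Competitive binding to glucocorticoid receptor in liver cytosol from adrenalectomized rats, with [3H]RU28362 as ligand. RBA is derived from the concentrations of dexamethasone and of competitor giving 50% binding inhibition. A value of zero means binding was too low to measure.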

For test [11] the target is unchanged. Put plainly: In vivo glucocorticoid profile, depression of thymus weight in rat at 5 mg/kg peroral dose. The test is classed as functional, organism-based. Also noted: dose 5 mg/kg. Put shortly: as §1
Test [12] has the same target. Put plainly: (§5) In vivo glucocorticoid profile, depression of body weight gain without altered food consumption in rat at 5 mg/kg peroral dose. Format: functional, organism-based. Also noted: dose 5 mg/kg. Put shortly:
as §1

Test [13] shares this target. The test is described as follows: In vivo glucocorticoid profile, depression of adrenal weight in rat at 5 mg/kg peroral dose. The test is classed as functional, organism-based. Also noted: dose 5 mg/kg. Put shortly: as §1
For test [14] the target is unchanged. Put plainly: In vivo glucocorticoid profile, depression of body weight gain without altered food consumption in rat at 1 mg/kg peroral dose. Also noted: dose 1 mg/kg. Format: functional, organism-based. The method, boiled down:
(§6)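 Two-week oral dosing test in rats. At the end, thymus weight, adrenal weight and body weight gain are recorded and expressed as % change from control.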

Test [15] has the same target. The test is described as follows: (§7) In vivo glucocorticoid profile, depression of thymus weight in rat at 1 mg/kg peroral dose. Format: functional, organism-based. Set-up: dose 1 mg/kg. Put shortly:
as §6

The target is the same in test [16]. Put plainly: (§8) In vivo glucocorticoid profile, depression of adrenal weight in rat at 1 mg/kg peroral dose. Also noted: dose 1 mg/kg. Format: functional, organism-based. Put shortly:
as §6

The target is the same in test [17]. The description is as §5. The test is classed as functional, organism-based. Set-up: dose 5 mg/kg. The method, boiled down:
as §6
This is another data set of the same source.

Test [18] shares this target. Put plainly: In vivo glucocorticoid profile, depression of body weight gain without altered food consumption in rat at 0.2 mg/kg peroral dose. Format: functional, organism-based. Set-up: dose 0.2 mg/kg. Put shortly:
as §1

The target is the same in test [19]. The test is described as follows: In vivo glucocorticoid profile, depression of thymus weight in rat at 0.2 mg/kg peroral dose. Also noted: dose 0.2 mg/kg. Format: functional, organism-based. The method, boiled down: as §1
Test [20] shares this target. Put plainly: In vivo glucocorticoid profile, depression of adrenal weight in rat at 0.2 mg/kg peroral dose. Format: functional, organism-based. Also noted: dose 0.2 mg/kg. The method, boiled down: as §1
Test [21] has the same target. The test is described as follows: In vivo glucocorticoid profile, depression of adrenal weight in rat at 100 mg/kg peroral dose. The test is classed as functional, organism-based. Set-up: dose 100 mg/kg. The method, boiled down: as §6
Test [22] shares this target. Put plainly: In vivo glucocorticoid profile, depression of thymus weight in rat at 100 mg/kg peroral dose. The test is classed as functional, organism-based. Also noted: dose 100 mg/kg. Put shortly: as §1
Test [23] has the same target. Put plainly: In vivo antiinflammatory activity in the rat, alpha-tocopherol filled pouch 50 mg/kg peroral dose; IA = inactive. Format: functional, organism-based. Also noted: dose 50 mg/kg.
For test [24] the target is unchanged. The test is described as follows: In vivo glucocorticoid profile, depression of body weight gain without altered food consumption in rat at 100 mg/kg peroral dose. The test is classed as functional, organism-based. Also noted: dose 100 mg/kg. The method, boiled down:
as §1

For test [25] the target is unchanged. The description is as §3. The test is classed as functional, organism-based. Also noted: dose 25 mg/kg. The method, boiled down: as §6
This is another data set of the same source.

The target is the same in test [26]. The description is as §2. Set-up: dose 25 mg/kg. The test is classed as functional, organism-based. Put shortly:
as §6
This is another data set of the same source.

The target is the same in test [27]. The description is as §8. The test is classed as functional, organism-based. Also noted: dose 1 mg/kg. Put shortly: as §1
The source holds these as a separate data set.

The target is the same in test [28]. The test is described as §7. The test is classed as functional, organism-based. Also noted: dose 1 mg/kg. Put shortly: as §1
The source holds these as a separate data set.

Test [29] shares this target. The test is described as §4. The test is classed as functional, organism-based. Also noted: dose 25 mg/kg. The method, boiled down: as §6
The source holds these as a separate data set.

In turn, `C=CCN1C(=O)N(CC=C)C(=O)C2(CC=C3[C@H](CCC4=Cc5c(cnn5-c5ccc(F)cc5)C[C@@]43C)O2)C1=O` came in with a Weight gain in test [1] of -58. Besides, the ED50 result in test [2] was “inactive”. The Change in test [3] is -34%; in test [4] it was -37%.
As to `COC(=O)CN1C(=O)N(CC(=O)OC)C(=O)C2(CC=C3[C@H](CCC4=Cc5c(cnn5-c5ccc(F)cc5)C[C@@]43C)O2)C1=O`, the Change in test [5] and in test [7] was 0% in each case. Moreover, the ED50 result in test [6] was “inactive”. The compound also came in with a Weight gain in [8] of 0.
Compound `C[C@]12CCC(=O)C=C1CC[C@@H]1[C@@H]2[C@@H](O)C[C@@]2(C)[C@H]1CC[C@]2(O)C(=O)CO` returned an ED50 in test [9] of 18 mg/kg.
For the compound `CN1C(=O)N(C)C(=O)C2(CC=C3[C@H](CCC4=Cc5c(cnn5-c5ccncc5)C[C@@]43C)O2)C1=O`, the RBA in test [10] was found to be 0.72%.
On to `C#CCN1C(=O)N(CC#C)C(=O)C2(CC=C3[C@H](CCC4=Cc5c(cnn5-c5ccc(F)cc5)C[C@@]43C)O2)C1=O`, for which the Change in [11] and in test [13] was 0% throughout. Besides, the Weight gain in [12] worked out at 0.
For `C#C[C@]1(O)CCC2[C@@H]3CCC4=Cc5c(cnn5-c5ccc(F)cc5)C[C@]4(C)C3=CC[C@@]21C` (stereo partly drawn), the figures for the Weight gain in [14] and in [12] were 0 and -145, respectively. Moreover, the Change in test [11] was -76%; in [15], -41%; in test [16], -35%; in test [13], -60%.
`CC(=O)C1CC=C2[C@H](CCC3=Cc4c(cnn4-c4ccc(F)cc4)C[C@@]32C)C1C(C)=O` (stereo partly drawn) gave a Weight gain in [17] of -80. For the same compound, the Change in test [13] was -40%.
As to `CN1C(=O)N(C)C(=O)C2(CC=C3[C@H](CCC4=Cc5c(cnn5-c5ccc(F)cc5)C[C@@]43C)O2)C1=O` (stereo in doubt; 12a), the figures for the Weight gain in test [14], in [18] and in test [12] were -127, -55 and -236, respectively. Further, the Change in [11] was -83%; in test [15] it was -71%; in [19] it was -28%; in test [16], -57%; in test [20], -25%; in test [13] it was -63%. Moreover, the 50% effect level in test [9] (ED50) was put at a dose of 2 mg/kg.
Turning to `C[C@]12Cc3cnn(-c4ccccc4)c3C=C1CC[C@@H]1OC3(CC=C12)C(=O)NC(=O)NC3=O`, the Weight gain in test [1] and in [24] was 0 each time. For the same compound, the Change was 0% in test [21], 0% in [22], -34% in test [3] and 0% in [4]. Also, in test [23], the ED50 result was “inactive”.
In the case of `C[C@]12Cc3cnn(-c4ccc(F)cc4)c3C=C1CC[C@@H]1OC3(CC=C12)C(=O)NC(=O)NC3=O`, the Weight gain was -65 in test [14], -140 in [17] and -180 in [29]. The Change is -84% in test [25]; -53% in test [26]; -72% in test [11]; 0% in test [27]; -30% in [13]; 0% in [28]. This compound also registered an ED50 in test [9] of 4 mg/kg.

The ED50 is the midpoint of the dose-response relation.
